Experimental data published in ChEMBL document CHEMBL2406946 (Bioorg Med Chem, 2013).

Assays:
[1] = biological target: Aldo-keto reductase family 1 member B1 (Bos taurus) (UniProt P16116); experiment: Ratio of quercetin IC50 to compound iC50 for bovine lens aldose reductase
[2] = biological target: Aldo-keto reductase family 1 member B1 (Bos taurus, UniProt P16116); experiment: Inhibition of bovine lens aldose reductase using DL-glyceraldehyde as substrate assessed as NADPH oxidation measured for 10 mins by spectrophotometric analysis
How it was run: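 Aldose reductase isolated from bovine lens (enzyme at 750 µg/mL protein) in 50 mM PBS pH 6.2 with β-mercaptoethanol, Li2SO4 and NADPH, compounds across a 0.1–10 range. Reaction started with DL-glyceraldehyde. Fall in NADPH absorbance at 340 nm followed for 10 min.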

[3] = Induction of nitric oxide release at 10^-4 M after 1 hr by Griess assay in presence of L-cysteine relative to control; assay type: physicochemical; details: 100 µM
How it was run: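 Thiol-triggered NO release: compounds at final 10^-4 M incubated 1 h at 37 °C with L-cysteine. 1 mL of mixture treated with Griess reagent (sulfanilamide, N-naphthylethylenediamine dihydrochloride, phosphoric acid), held 10 min at room temperature, absorbance read at 540 nm. Percent NO released relative to a theoretical maximum of 1 mol NO/mol compound. Sodium nitroprusside served as positive control.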

[4] = biological target: Aldo-keto reductase family 1 member B1 (Bos taurus) (UniProt P16116); experiment: Ratio of 4-(5-hydroxy-4-oxo-2-phenyl-4H-chromen-7-yloxy)butyl nitrate IC50 to compound IC50 for bovine lens aldose reductase

| Structure (SMILES) | Ratio IC50 [1] | IC50 [2] [nM] | Activity [3] [%] | Ratio IC50 [4] |
| --- | --- | --- | --- | --- |
| CCOc1cc(O)c2c(=O)cc(-c3ccc(O)c(O)c3)oc2c1 | – | 604 | – | – |
| CCCCOc1cc(O)c2c(=O)cc(-c3ccc4c(c3)OCCO4)oc2c1 | – | 1250 | – | – |
| CCCCCCOc1cc(O)c2c(=O)cc(-c3ccc(O)c(O)c3)oc2c1 | – | 1810 | – | – |
| CCCCCCOC(=O)COc1cc(O)c2c(=O)cc(-c3ccc4c(c3)OCCO4)oc2c1 | – | 2830 | – | – |
| CCCCOc1cc(O)c2c(=O)cc(-c3ccc(O)c(O)c3)oc2c1 | – | 769 | – | – |
| CCOc1cc(O)c2c(=O)cc(-c3ccc4c(c3)OCCO4)oc2c1 | – | 1190 | – | – |
| O=c1cc(-c2ccc(O)c(O)c2)oc2cc(O)cc(O)c12 [LUTEOLIN] | – | 754 | – | – |
| O=C(COc1cc(O)c2c(=O)cc(-c3ccc4c(c3)OCCO4)oc2c1)OCCCCO[N+](=O)[O-] | – | 491 | 1.351 | – |
| CCCCOC(=O)COc1cc(O)c2c(=O)cc(-c3ccc4c(c3)OCCO4)oc2c1 | – | 523 | – | – |
| O=C(COc1cc(O)c2c(=O)cc(-c3ccc4c(c3)OCCO4)oc2c1)OCCCCCCO[N+](=O)[O-] | – | 1300 | 1.14 | – |
| CCOC(=O)COc1cc(O)c2c(=O)cc(-c3ccc4c(c3)OCCO4)oc2c1 | – | 506 | – | – |
| CCCCCCOc1cc(O)c2c(=O)cc(-c3ccc4c(c3)OCCO4)oc2c1 | – | 1710 | – | – |

Results, then the compound that gave them:

| Ratio IC50 [1] | IC50 [2] [nM] | Activity [3] [%] | Ratio IC50 [4] | Structure (SMILES) |
| --- | --- | --- | --- | --- |
| 28.5 | 99 | 2.111 | – | O=c1cc(-c2ccc3c(c2)OCCO3)oc2cc(OCCO[N+](=O)[O-])cc(O)c12 |
| – | 472 | 2.345 | – | O=c1cc(-c2ccc(O)c(O)c2)oc2cc(OCCCCO[N+](=O)[O-])cc(O)c12 |
| – | 127 | 2.813 | 2.3 | O=c1cc(-c2ccc3c(c2)OCCO3)oc2cc(OCCCCO[N+](=O)[O-])cc(O)c12 |
| – | 491 | 4.637 | – | O=c1cc(-c2ccc(O)c(O)c2)oc2cc(OCCCCCCO[N+](=O)[O-])cc(O)c12 |
| – | 445 | 1.328 | – | O=c1cc(-c2ccc3c(c2)OCCO3)oc2cc(OCCCCCCO[N+](=O)[O-])cc(O)c12 |
| – | 445 | 1.018 | – | O=C(COc1cc(O)c2c(=O)cc(-c3ccc4c(c3)OCCO4)oc2c1)OCCO[N+](=O)[O-] |
| – | 168 | 1.07 | – | O=c1cc(-c2ccc(O)c(O)c2)oc2cc(OCCO[N+](=O)[O-])cc(O)c12 |
